Assay results from different studies.
Protocols differ between the studies behind these lines.
SIRT6: NAD-dependent protein deacylase sirtuin-6 (SIRT6, Homo sapiens, UniProt Q8N6T7)
PTAFR: Platelet-activating factor receptor (PTAFR, Homo sapiens, UniProt P25105)

Compound | target | test | system | conditions | inhibition
CC1=NN(c2ccccc2)CC1 | NADPH oxidase 4 (NOX4, Homo sapiens, UniProt Q9NPH5) | enzyme activity, inhibitor, fluorescence |  | 100 µM, cell membranes | > 40%
CC/C(=N\NC(=O)NCc1cccc(O)c1)c1ccc(O)c(C)c1O | ALK tyrosine kinase receptor (ALK, Homo sapiens, UniProt Q9UM73, G1202R) | enzyme activity, inhibitor |  | 0.1 µM | -1.5%
NC(=O)c1ccc(C(=O)NOCc2cccc3ccccc23)cc1 | SIRT6 | enzyme activity, inhibitor, fluorescence |  | 100 µM | 92.2%
O=C(Nc1ccc(S(=O)(=O)N2CCC(Cl)CC2)cc1)c1ccc([N+](=O)[O-])o1 | Voltage-dependent L-type calcium channel subunit alpha-1C (Cacna1c, Rattus norvegicus, UniProt P22002) | cell-free assay |  | 10 µM | 6%
NCc1cccc(C(=O)NOCc2ccc(C(F)(F)F)cc2)c1 | SIRT6 | enzyme activity, inhibitor, fluorescence |  | 100 µM | 72.2%
Cc1cnc(C(=O)NCCNC(=O)Cn2[nH]c(=O)c3ccccc3c2=O)cn1 | Poly [ADP-ribose] polymerase 2 (PARP2, Homo sapiens, UniProt Q9UGN5) | enzyme activity, inhibitor |  | 0.5 µM | ~50%
O=C(NC1CCC1)[C@H](Cc1c[nH]c2ccccc12)NC(=O)[C@H](CCCCNC(=S)NCCc1nnn[nH]1)NS(=O)(=O)c1cccc(F)c1 | SIRT6 | enzyme activity, inhibitor |  | 10 µM | 6%
CN(C)C1CCN(CC#Cc2nn(C3CCCC3)c3nc(NCc4ccccc4)ncc23)C1 (centres unmarked) | Serine/threonine-protein kinase pim-1 (PIM1, Homo sapiens, UniProt P11309) | enzyme activity, inhibitor, FRET |  | 10 µM | 2%
NC(=O)c1ccc(C(=O)NOCc2cc(Cl)cc(Cl)c2)cc1 | SIRT6 | enzyme activity, inhibitor, fluorescence |  | 100 µM | 88.2%
Cc1ccc(CNC(=O)[C@H](CCc2ccccc2)NC(=O)[C@H](CCc2ccccc2)NC(=O)[C@H](CCc2ccccc2)NC(=O)c2cnc(C)cn2)cc1 | Cathepsin B (CTSB, Homo sapiens, UniProt P07858) | enzyme activity, inhibitor |  | 100 µM | -15%
C=CCC1(/C=C(\C)C=C)SC(=O)C(CC)=C1O (racemic) | Nicotinamide N-methyltransferase (NNMT, Homo sapiens, UniProt P40261) | enzyme activity, inhibitor |  | 10 µM | ~35%
O=[N+]([O-])c1ccc(N2CCC(NCCC(O)c3ccc(F)c4ccccc34)CC2)c(C(F)(F)F)c1 (centres unmarked) | Plasmepsin II (Plasmodium falciparum, UniProt P46925) | enzyme activity, inhibitor |  | 5 µM | 9%
CCN(Cc1ccccc1C(F)(F)F)C(=O)C1CCN(S(=O)(=O)c2ccc3[nH]ncc3c2)CC1 | PTAFR | ligand displacement, radioligand |  | 10 µM | 7%
CC(N)c1ccc(C(=O)NOCc2ccc(C(F)(F)F)cc2)cc1 (centres unmarked) | SIRT6 | enzyme activity, inhibitor, fluorescence |  | 100 µM | 89.2%
N#Cc1cc(Cn2c(N3CCCC3)nc3ccccc32)ccc1F | 5-hydroxytryptamine receptor 6 (HTR6, Homo sapiens, UniProt P50406) | ligand displacement |  | 10 µM | 6.5%
NS(=O)(=O)c1ccc(C(=O)NOCc2ccccc2)cc1 | SIRT6 | enzyme activity, inhibitor, fluorescence |  | 100 µM | 47.4%
CN(Cc1ccc(NC(=O)C2=Cc3cc(-c4ccc(OCCCO)cc4)ccc3CCC2)cc1)C1CCOCC1 | C-C chemokine receptor type 2 (CCR2, Homo sapiens, UniProt P41597) | ligand displacement, radioligand |  | 1 µM, cell membranes | 51%
OCc1cc(C(O)CNCCCCCCOCCCCc2ccccc2)ccc1O (centres unmarked) | C-C chemokine receptor type 5 (CCR5, Homo sapiens, UniProt P51681) | calcium signal, antagonist | U87/CD4/CCR5 | 100 µM | 60%
O=C(c1ccc(F)cc1)N(Cc1ccccc1)C1CCCCC1 | PTAFR | cell-free assay |  | 10 µM | 6%
O=C(NOCc1ccc(C(F)(F)F)cc1)c1ccc(-c2nn[nH]n2)cc1 | SIRT6 | enzyme activity, inhibitor, fluorescence |  | 100 µM | 4.2%
